Data reported in ChEMBL document CHEMBL4033643, “Synthesis and in vitro antitumour activity of crassalactone D, its stereoisomers and novel cinnamic ester derivatives” (Eur J Med Chem, 2017).
Calls of active or inactive are those of the source. No cut-off for these calls is given here.

Experiments:
MRC5 = experiment: Cytotoxicity against human MRC5 cells assessed as reduction in cell viability after 72 hrs by MTT assay; format: cell-based; conditions: MRC5, 72 h
HeLa = experiment: Cytotoxicity against human HeLa cells assessed as reduction in cell viability after 72 hrs by MTT assay; format: functional, cell-based
MDA-MB-231 = experiment: Cytotoxicity against human MDA-MB-231 cells assessed as reduction in cell viability after 72 hrs by MTT assay; format: functional, cell-based; conditions: MDA-MB-231, 72 h
MCF7 = experiment: Cytotoxicity against human MCF7 cells assessed as reduction in cell viability after 72 hrs by MTT assay; format: functional, cell-based; conditions: MCF7, 72 h
Raji = experiment: Cytotoxicity against human Raji cells assessed as reduction in cell viability after 72 hrs by MTT assay; format: functional, cell-based
Jurkat = experiment: Cytotoxicity against human Jurkat cells assessed as reduction in cell viability after 72 hrs by MTT assay; format: functional, cell-based
HL-60 = experiment: Cytotoxicity against human HL60 cells assessed as reduction in cell viability after 72 hrs by MTT assay; format: functional, cell-based; conditions: HL-60, 72 h
K562 [1] = experiment: Cytotoxicity against human K562 cells assessed as reduction in cell viability after 72 hrs by MTT assay; format: functional, cell-based; conditions: K562, 72 h
A549 = experiment: Cytotoxicity against human A549 cells assessed as reduction in cell viability after 72 hrs by MTT assay; format: functional, cell-based; conditions: A549, 72 h
K562 [2] = experiment: Cell cycle arrest in human K562 cells assessed as accumulation at sub G1 phase at IC50 after 72 hrs by propidium iodide staining based flow cytometry (reference value: 1.48%); format: functional
K562 [3] = experiment: Cell cycle arrest in human K562 cells assessed as accumulation at G0/G1 phase at IC50 after 72 hrs by propidium iodide staining based flow cytometry (reference value: 38.48%); format: functional
K562 [4] = experiment: Cell cycle arrest in human K562 cells assessed as accumulation at S phase at IC50 after 72 hrs by propidium iodide staining based flow cytometry (reference value: 41.03%); format: functional
K562 [5] = experiment: Cell cycle arrest in human K562 cells assessed as accumulation at G2/M phase at IC50 after 72 hrs by propidium iodide staining based flow cytometry (reference value: 19.01%); format: functional
K562 [6] = experiment: Induction of apoptosis in human K562 cells assessed as specific apoptosis by Annexin V-FITC/propidium iodide staining based flow cytometry; format: functional; design: concentration or dose not given beside the values
K562 [7] = experiment: Induction of apoptosis in human K562 cells assessed as specific necrosis by Annexin V-FITC/propidium iodide staining based flow cytometry; format: functional; design: concentration or dose not given beside the values
K562 [8] = experiment: Induction of apoptosis in human K562 cells assessed as decrease in Bcl-2 expression level by Western blot analysis; format: functional, cell-based
Method in brief: (§1)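 Western blot of treated K562 cells for Bcl-2, Bax, activated caspase 3 and cleaved PARP (85 kDa fragment). Blots developed by ECL, with band expression quantified by densitometry against an untreated control sample.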

K562 [9] = experiment: Induction of apoptosis in human K562 cells assessed as increase in Bax expression level by Western blot analysis; format: functional, cell-based; method in brief: as §1
K562 [10] = experiment: Induction of apoptosis in human K562 cells assessed as increase in caspase 3 expression level by Western blot analysis; format: functional, cell-based; method in brief: as §1
K562 [11] = experiment: Induction of apoptosis in human K562 cells assessed as increase in cleaved PARP expression level by Western blot analysis; format: functional, cell-based; method in brief: as §1
K562 [12] = experiment: Cell cycle arrest in human K562 cells assessed as total cell levels at G0/G1 phase at IC50 after 72 hrs by propidium iodide staining based flow cytometry (reference value: 39.97%); format: functional
K562 [13] = experiment: Cell cycle arrest in human K562 cells assessed as total cell levels at S phase at IC50 after 72 hrs by propidium iodide staining based flow cytometry (reference value: 36.49%); format: functional
K562 [14] = experiment: Cell cycle arrest in human K562 cells assessed as total cell levels at G2/M phase at IC50 after 72 hrs by propidium iodide staining based flow cytometry (reference value: 14.31%); format: functional
K562 [15] = experiment: Cell cycle arrest in human K562 cells assessed as total cell levels at M4 phase at IC50 after 72 hrs by propidium iodide staining based flow cytometry (reference value: 0.50%); format: functional
K562 [16] = experiment: Induction of apoptosis in human K562 cells assessed as gated necrotic cells by Annexin V-FITC/propidium iodide staining based flow cytometry (reference value: 0.24%); format: functional
K562 [17] = experiment: Induction of apoptosis in human K562 cells assessed as gated late apoptotic cells by Annexin V-FITC/propidium iodide staining based flow cytometry (reference value: 0.88%); format: functional
K562 [18] = experiment: Induction of apoptosis in human K562 cells assessed as gated viable cells by Annexin V-FITC/propidium iodide staining based flow cytometry (reference value: 95.78%); format: functional
K562 [19] = experiment: Induction of apoptosis in human K562 cells assessed as gated early apoptotic cells by Annexin V-FITC/propidium iodide staining based flow cytometry (reference value: 3.18%); format: functional
K562 [20] = experiment: Induction of apoptosis in human K562 cells assessed as total necrotic cells by Annexin V-FITC/propidium iodide staining based flow cytometry (reference value: 0.23%); format: functional
K562 [21] = experiment: Induction of apoptosis in human K562 cells assessed as total late apoptotic cells by Annexin V-FITC/propidium iodide staining based flow cytometry (reference value: 0.77%); format: functional
K562 [22] = experiment: Induction of apoptosis in human K562 cells assessed as total viable cells by Annexin V-FITC/propidium iodide staining based flow cytometry (reference value: 92.45%); format: functional
K562 [23] = experiment: Induction of apoptosis in human K562 cells assessed as total early apoptotic cells by Annexin V-FITC/propidium iodide staining based flow cytometry (reference value: 3.07%); format: functional

SMILES | IC50 (MRC5) | IC50 (HeLa) | IC50 (MDA-MB-231) | IC50 (MCF7) | IC50 (Raji) | IC50 (Jurkat) | IC50 (HL-60) | IC50 (K562 [1]) | IC50 (A549) | Activity (K562 [2]) | Activity (K562 [3]) | Activity (K562 [4]) | Activity (K562 [5]) | Activity (K562 [6]) | Activity (K562 [7]) | Activity (K562 [8]) | Activity (K562 [9]) | Activity (K562 [10]) | Activity (K562 [11]) | Activity (K562 [12]) | also measured
O=C1C=C[C@@]2(C[C@H](OC(=O)/C=C/c3ccc([N+](=O)[O-])cc3)[C@H](c3ccccc3)O2)O1 | > 100 µM | 24.8 µM | 1.25 µM | 4.31 µM | 1.64 µM | 4.03 µM | 4.36 µM | 2.22 µM | 0.85 µM | 40.08% | 30.15% | 22.7% | 7.07% | 70.03% | 1.76% | Active | inactive | Active | Active | 24.92% | Activity (K562 [13]): 18.76%; Activity (K562 [14]): 6.42%; Activity (K562 [15]): 33.19%; Activity (K562 [16]): 2.29%; Activity (K562 [17]): 1.62%; Activity (K562 [18]): 26.49%; Activity (K562 [19]): 69.6%; Activity (K562 [20]): 1.03%; Activity (K562 [21]): 0.73%; Activity (K562 [22]): 11.93%; Activity (K562 [23]): 31.35%
O=C1C=C[C@@]2(C[C@H](OC(=O)/C=C/c3ccccc3)[C@H](c3ccccc3)O2)O1 | > 100 µM | 58.5 µM | 3.64 µM | 11.4 µM | 2.28 µM | 1.02 µM | 9.65 µM | 4.65 µM | 0.25 µM | 12.49% | 27.11% | 42.16% | 18.24% | 6.76% | 28.29% | Active | inactive | Active | Active | 18.23% | Activity (K562 [13]): 27.97%; Activity (K562 [14]): 12.13%; Activity (K562 [15]): 8.27%; Activity (K562 [16]): 8.36%; Activity (K562 [17]): 10.47%; Activity (K562 [18]): 31.14%; Activity (K562 [19]): 50.03%; Activity (K562 [20]): 6.66%; Activity (K562 [21]): 8.34%; Activity (K562 [22]): 24.8%; Activity (K562 [23]): 39.85%
O=C1C=C[C@]2(C[C@H](OC(=O)/C=C/c3ccccc3)[C@H](c3ccccc3)O2)O1 | > 100 µM | 14.5 µM | 5.23 µM | 5.34 µM | 9.68 µM | 5.63 µM | 3.41 µM | 4.62 µM | 1.02 µM | 5.69% | 21.01% | 38.09% | 35.21% | 81.79% | 1.97% | Active | Active | inactive | inactive | 17.87% | Activity (K562 [13]): 31.69%; Activity (K562 [14]): 29.57%; Activity (K562 [15]): 4.73%; Activity (K562 [16]): 2.09%; Activity (K562 [17]): 15.25%; Activity (K562 [18]): 15.4%; Activity (K562 [19]): 67.26%; Activity (K562 [20]): 1.67%; Activity (K562 [21]): 12.17%; Activity (K562 [22]): 12.29%; Activity (K562 [23]): 53.67%
O=C1C=C[C@]2(C[C@H](OC(=O)/C=C/c3ccc([N+](=O)[O-])cc3)[C@@H](c3ccccc3)O2)O1 | > 100 µM | 2.22 µM | > 100 µM | 8.58 µM | > 100 µM | 31.2 µM | 2.24 µM | 5.64 µM | 45.4 µM | 2.13% | 48.17% | 28.04% | 21.66% | 0.75% | 3.4% | inactive | Active | inactive | inactive | 43.62% | Activity (K562 [13]): 25.39%; Activity (K562 [14]): 20.35%; Activity (K562 [15]): 1.93%; Activity (K562 [16]): 0.72%; Activity (K562 [17]): 0.87%; Activity (K562 [18]): 94.55%; Activity (K562 [19]): 3.86%; Activity (K562 [20]): 0.71%; Activity (K562 [21]): 0.85%; Activity (K562 [22]): 92.65%; Activity (K562 [23]): 3.78%
COc1ccc(/C=C/C(=O)O[C@H]2C[C@@]3(C=CC(=O)O3)O[C@H]2c2ccccc2)cc1 | > 100 µM | 9.94 µM | 2.69 µM | 3.25 µM | 3.05 µM | 2.54 µM | 2.25 µM | 1.02 µM | 0.45 µM | 3.23% | 47.26% | 29.4% | 20.11% | 2.36% | 1.6% | Active | inactive | Active | Active | 42.31% | Activity (K562 [13]): 26.32%; Activity (K562 [14]): 18.76%; Activity (K562 [15]): 2.89%; Activity (K562 [16]): 2.44%; Activity (K562 [17]): 0.29%; Activity (K562 [18]): 95.84%; Activity (K562 [19]): 1.42%; Activity (K562 [20]): 2.34%; Activity (K562 [21]): 0.28%; Activity (K562 [22]): 91.77%; Activity (K562 [23]): 1.36%
